Experimental data published in ChEMBL document CHEMBL4043093, “2-Oxo-3, 4-dihydropyrimido[4, 5-d]pyrimidinyl derivatives as new irreversible pan fibroblast growth factor receptor (FGFR) inhibitors” (Eur J Med Chem, 2017).

Key:
[1] = biological target: Fibroblast growth factor receptor 4 (Homo sapiens, UniProt P22455); test: Inhibition of human recombinant His-tagged FGFR4 cytoplasmic domain ([…] residues) expressed in baculovirus using Tyr-4 peptide after 1 hr by FRET-based Z'-Lyte assay
[2] = tested on: Tyrosine-protein kinase ABL1 (Homo sapiens), P00519 [E255K]; test: Inhibition of human phosphorylated ABL1 E255K mutant (S229 to K512 residues) expressed in HEK293 cells assessed as residual activity at 1000 nM after 30 mins by Kinomescan method relative to control; format: cell-based
In short: (§1)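 Single-point screen at a fixed 1 µM, run within a 456-kinase DiscoveRx KINOMEscan panel. Each kinase's read-out is Percent Control, i.e. signal relative to a control without compound. Hits were scored by a Percent Control < 35 cut-off, and an S(35) selectivity score was calculated across the non-mutant kinases.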

[3] = biological target: Activin receptor type-1 (Homo sapiens) (UniProt Q04771); test: Inhibition of wild-type human ACVR1 (C188 to C509 residues) expressed in Escherichia coli BL21 assessed as residual activity at 1000 nM after 30 mins by Kinomescan method relative to control; in short: as §1
Chain of Activin receptor type-1 (Homo sapiens) (Q04771 whole entry, the tested form may be a part): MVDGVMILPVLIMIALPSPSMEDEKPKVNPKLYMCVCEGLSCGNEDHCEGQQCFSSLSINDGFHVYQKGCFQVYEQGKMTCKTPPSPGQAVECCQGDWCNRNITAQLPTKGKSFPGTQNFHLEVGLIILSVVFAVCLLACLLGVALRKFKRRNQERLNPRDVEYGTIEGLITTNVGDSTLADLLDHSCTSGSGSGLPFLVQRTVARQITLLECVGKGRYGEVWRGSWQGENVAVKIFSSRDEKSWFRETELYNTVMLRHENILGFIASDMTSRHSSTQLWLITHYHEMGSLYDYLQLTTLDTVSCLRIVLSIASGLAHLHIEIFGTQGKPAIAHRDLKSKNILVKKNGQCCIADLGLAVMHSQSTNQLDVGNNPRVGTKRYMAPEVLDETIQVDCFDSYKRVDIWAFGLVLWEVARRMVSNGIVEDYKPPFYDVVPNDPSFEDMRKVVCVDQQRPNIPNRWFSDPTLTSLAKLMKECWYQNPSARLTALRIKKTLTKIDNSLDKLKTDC

[4] = biological target: ALK tyrosine kinase receptor (Homo sapiens) (UniProt Q9UM73); test: Inhibition of wild-type human partial length ALK (I1088 to E1409 residues) expressed in HEK293 cells assessed as residual activity at 1000 nM after 30 mins by Kinomescan method relative to control; format: cell-based
[5] = biological target: Aurora kinase B (Homo sapiens) (UniProt Q96GD4); test: Inhibition of wild-type human partial length AURKB (D25 to A303 residues) expressed in HEK293 cells assessed as residual activity at 1000 nM after 30 mins by Kinomescan method relative to control; format: cell-based
Chain of Aurora kinase B (Homo sapiens) (Q96GD4 whole entry, the tested form may be a part): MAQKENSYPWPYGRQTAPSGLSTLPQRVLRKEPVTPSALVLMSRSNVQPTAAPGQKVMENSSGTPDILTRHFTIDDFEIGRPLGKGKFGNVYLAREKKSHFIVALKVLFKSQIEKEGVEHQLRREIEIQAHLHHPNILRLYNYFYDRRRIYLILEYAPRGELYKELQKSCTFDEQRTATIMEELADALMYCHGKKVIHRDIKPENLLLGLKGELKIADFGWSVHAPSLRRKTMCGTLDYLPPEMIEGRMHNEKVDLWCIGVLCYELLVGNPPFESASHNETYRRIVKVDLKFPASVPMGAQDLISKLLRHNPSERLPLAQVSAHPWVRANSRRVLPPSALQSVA

[6] = biological target: Dual specificity protein kinase CLK3 (Homo sapiens) (UniProt P49761); test: Inhibition of wild-type human full length CLK3 (M1 to R490 residues) expressed in Escherichia coli BL21 assessed as residual activity at 1000 nM after 30 mins by Kinomescan method relative to control; in short: as §1
[7] = tested on: Epidermal growth factor receptor (Homo sapiens), P00533 [UNDEFINED MUTATION]; test: Inhibition of human partial length EGFR E746-A750del mutant expressed in Escherichia coli BL21 assessed as residual activity at 1000 nM after 30 mins by Kinomescan method relative to control
In short: (§2)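 KINOMEscan binding panel of 456 kinases, with the test compound at a single concentration of 1 µM. Read-out is Percent Control.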

[8] = biological target: Ephrin type-A receptor 2 (Homo sapiens) (UniProt P29317); test: Inhibition of wild-type human partial length EPHA2 (T593 to V891 residues) expressed in Escherichia coli BL21 assessed as residual activity at 1000 nM after 30 mins by Kinomescan method relative to control
Chain of Ephrin type-A receptor 2 (Homo sapiens) (P29317 whole entry, the tested form may be a part): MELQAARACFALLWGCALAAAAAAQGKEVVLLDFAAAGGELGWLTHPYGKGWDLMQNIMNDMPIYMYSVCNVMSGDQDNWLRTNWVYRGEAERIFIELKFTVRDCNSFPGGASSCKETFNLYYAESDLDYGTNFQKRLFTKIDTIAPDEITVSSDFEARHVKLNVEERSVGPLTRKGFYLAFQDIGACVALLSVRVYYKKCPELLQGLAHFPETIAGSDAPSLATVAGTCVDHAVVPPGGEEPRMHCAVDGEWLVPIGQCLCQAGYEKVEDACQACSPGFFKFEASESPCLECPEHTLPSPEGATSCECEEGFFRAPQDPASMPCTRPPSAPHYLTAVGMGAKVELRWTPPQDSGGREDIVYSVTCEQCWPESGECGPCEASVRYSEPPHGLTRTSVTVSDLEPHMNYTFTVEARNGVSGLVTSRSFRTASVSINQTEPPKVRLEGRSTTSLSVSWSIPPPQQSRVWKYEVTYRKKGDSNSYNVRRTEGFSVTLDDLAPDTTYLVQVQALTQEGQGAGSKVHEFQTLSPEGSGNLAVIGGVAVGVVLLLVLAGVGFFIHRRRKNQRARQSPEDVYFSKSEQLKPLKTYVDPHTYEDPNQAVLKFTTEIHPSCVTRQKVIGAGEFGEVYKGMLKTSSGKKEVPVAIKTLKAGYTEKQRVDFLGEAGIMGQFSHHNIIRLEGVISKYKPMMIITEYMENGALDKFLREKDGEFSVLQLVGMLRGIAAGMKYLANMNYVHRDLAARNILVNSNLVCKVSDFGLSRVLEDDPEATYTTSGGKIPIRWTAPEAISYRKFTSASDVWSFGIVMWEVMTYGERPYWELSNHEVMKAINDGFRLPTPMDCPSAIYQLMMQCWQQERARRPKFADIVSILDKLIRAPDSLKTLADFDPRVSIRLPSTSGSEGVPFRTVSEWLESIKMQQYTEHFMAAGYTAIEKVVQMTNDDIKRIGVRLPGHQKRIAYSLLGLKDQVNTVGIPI

[9] = biological target: Ephrin type-A receptor 8 (Homo sapiens) (UniProt P29322); test: Inhibition of wild-type human partial length EPHA8 (Q608 to C920 residues) expressed in Escherichia coli BL21 assessed as residual activity at 1000 nM after 30 mins by Kinomescan method relative to control
[10] = biological target: Ephrin type-B receptor 1 (Homo sapiens) (UniProt P54762); test: Inhibition of wild-type human partial length EPHB1 (P589 to T911 residues) expressed in Escherichia coli BL21 assessed as residual activity at 1000 nM after 30 mins by Kinomescan method relative to control
[11] = biological target: Mast/stem cell growth factor receptor Kit (Homo sapiens) (UniProt P10721); test: Inhibition of wild-type human partial length KIT (I571 to D952 residues) expressed in Escherichia coli BL21 assessed as residual activity at 1000 nM after 30 mins by Kinomescan method relative to control
[12] = tested on: Leucine-rich repeat serine/threonine-protein kinase 2 (Homo sapiens), Q5S007 [G2019S]; test: Inhibition of human partial length LRRK2 G2019S mutant (H970 to E2527 residues) expressed in HEK293 cells assessed as residual activity at 1000 nM after 30 mins by Kinomescan method relative to control; format: cell-based; in short: as §2
Chain of Leucine-rich repeat serine/threonine-protein kinase 2 (Homo sapiens), Q5S007 [G2019S] (Q5S007 whole entry G2019S, the tested form may be a part): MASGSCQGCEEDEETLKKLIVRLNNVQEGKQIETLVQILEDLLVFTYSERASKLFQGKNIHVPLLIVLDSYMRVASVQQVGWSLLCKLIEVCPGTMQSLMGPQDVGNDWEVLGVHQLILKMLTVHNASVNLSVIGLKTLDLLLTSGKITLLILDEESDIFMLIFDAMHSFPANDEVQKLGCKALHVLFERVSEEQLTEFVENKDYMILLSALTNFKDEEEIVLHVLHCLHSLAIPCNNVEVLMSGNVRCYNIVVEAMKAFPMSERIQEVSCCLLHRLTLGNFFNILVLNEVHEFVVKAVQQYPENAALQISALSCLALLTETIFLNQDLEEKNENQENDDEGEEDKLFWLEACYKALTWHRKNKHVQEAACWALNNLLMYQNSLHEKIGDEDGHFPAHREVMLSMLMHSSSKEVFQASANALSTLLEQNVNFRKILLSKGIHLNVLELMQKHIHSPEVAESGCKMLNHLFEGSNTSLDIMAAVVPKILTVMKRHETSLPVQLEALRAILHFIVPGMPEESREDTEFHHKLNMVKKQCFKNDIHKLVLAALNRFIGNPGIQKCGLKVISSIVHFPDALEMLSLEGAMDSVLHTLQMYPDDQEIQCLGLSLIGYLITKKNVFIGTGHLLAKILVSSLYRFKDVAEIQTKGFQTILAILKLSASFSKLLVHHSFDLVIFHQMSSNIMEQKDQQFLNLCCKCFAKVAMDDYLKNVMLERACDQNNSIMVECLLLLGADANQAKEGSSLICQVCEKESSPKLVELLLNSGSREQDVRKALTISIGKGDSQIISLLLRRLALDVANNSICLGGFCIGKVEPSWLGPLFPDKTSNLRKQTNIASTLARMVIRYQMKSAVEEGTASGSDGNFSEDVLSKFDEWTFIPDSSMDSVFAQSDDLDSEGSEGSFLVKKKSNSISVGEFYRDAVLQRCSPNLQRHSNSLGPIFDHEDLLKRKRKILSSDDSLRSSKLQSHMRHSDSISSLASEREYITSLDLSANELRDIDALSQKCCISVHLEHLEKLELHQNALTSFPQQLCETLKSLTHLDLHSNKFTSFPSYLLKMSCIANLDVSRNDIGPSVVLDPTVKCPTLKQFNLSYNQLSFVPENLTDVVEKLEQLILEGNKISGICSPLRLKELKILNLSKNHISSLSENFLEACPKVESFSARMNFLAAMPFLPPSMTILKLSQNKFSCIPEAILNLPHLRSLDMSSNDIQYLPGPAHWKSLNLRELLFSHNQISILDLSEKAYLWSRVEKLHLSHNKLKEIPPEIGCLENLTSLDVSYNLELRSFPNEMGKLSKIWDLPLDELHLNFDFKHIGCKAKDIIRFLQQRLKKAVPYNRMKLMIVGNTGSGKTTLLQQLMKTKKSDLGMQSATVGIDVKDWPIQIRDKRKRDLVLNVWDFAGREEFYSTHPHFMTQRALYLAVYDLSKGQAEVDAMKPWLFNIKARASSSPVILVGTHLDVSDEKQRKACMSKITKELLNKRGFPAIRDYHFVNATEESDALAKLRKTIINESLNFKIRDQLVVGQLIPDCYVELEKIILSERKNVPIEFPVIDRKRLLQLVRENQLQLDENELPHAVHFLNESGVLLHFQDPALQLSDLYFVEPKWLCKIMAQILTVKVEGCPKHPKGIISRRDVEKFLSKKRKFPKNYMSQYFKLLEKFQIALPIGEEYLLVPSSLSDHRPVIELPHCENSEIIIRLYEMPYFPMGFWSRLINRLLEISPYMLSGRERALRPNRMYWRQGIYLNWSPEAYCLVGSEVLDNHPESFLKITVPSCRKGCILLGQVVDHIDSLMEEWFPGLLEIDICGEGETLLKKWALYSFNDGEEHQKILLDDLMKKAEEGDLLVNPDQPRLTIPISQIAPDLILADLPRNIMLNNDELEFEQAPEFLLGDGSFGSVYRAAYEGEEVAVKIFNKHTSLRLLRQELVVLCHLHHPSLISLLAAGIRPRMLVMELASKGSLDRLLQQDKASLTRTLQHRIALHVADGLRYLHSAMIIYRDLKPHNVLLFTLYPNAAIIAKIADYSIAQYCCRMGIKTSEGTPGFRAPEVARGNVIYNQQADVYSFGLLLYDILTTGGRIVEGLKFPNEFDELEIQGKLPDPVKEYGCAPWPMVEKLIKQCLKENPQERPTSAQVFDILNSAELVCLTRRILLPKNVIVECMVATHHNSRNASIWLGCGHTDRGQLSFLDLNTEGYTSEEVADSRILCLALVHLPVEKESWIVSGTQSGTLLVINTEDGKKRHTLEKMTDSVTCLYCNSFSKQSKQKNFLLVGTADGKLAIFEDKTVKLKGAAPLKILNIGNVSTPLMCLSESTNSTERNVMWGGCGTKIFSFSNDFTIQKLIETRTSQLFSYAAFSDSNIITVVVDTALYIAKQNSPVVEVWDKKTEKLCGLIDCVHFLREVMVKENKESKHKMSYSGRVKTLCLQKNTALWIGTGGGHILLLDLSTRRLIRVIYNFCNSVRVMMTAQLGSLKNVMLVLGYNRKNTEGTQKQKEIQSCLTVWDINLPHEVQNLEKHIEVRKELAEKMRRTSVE

[13] = biological target: Misshapen-like kinase 1 (Homo sapiens) (UniProt Q8N4C8); test: Inhibition of wild-type human partial length MINK (M1 to K312 residues) expressed in HEK293 cells assessed as residual activity at 1000 nM after 30 mins by Kinomescan method relative to control; format: cell-based
[14] = biological target: Dual specificity mitogen-activated protein kinase kinase 7 (Homo sapiens) (UniProt O14733); test: Inhibition of wild-type human full length MKK7 (M1 to R419 residues) expressed in HEK293 cells assessed as residual activity at 1000 nM after 30 mins by Kinomescan method relative to control; format: cell-based
In short: (§3)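 Single-concentration screen at 1 µM across a 456-kinase KINOMEscan panel. The read-out is Percent Control for each kinase.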

[15] = biological target: Serine/threonine-protein kinase 38 (Homo sapiens) (UniProt Q15208); test: Inhibition of wild-type human partial length NDR1 (N33 to E449 residues) expressed in HEK293 cells assessed as residual activity at 1000 nM after 30 mins by Kinomescan method relative to control; format: cell-based
[16] = biological target: Serine/threonine-protein kinase Nek3 (Homo sapiens) (UniProt P51956); test: Inhibition of wild-type human full length NEK3 (M1 to R506 residues) expressed in HEK293 cells assessed as residual activity at 1000 nM after 30 mins by Kinomescan method relative to control; format: cell-based; in short: as §3
[17] = biological target: Serine/threonine-protein kinase PAK 1 (Homo sapiens) (UniProt Q13153); test: Inhibition of wild-type human partial length PAK1 (S149 to H545 residues) expressed in Escherichia coli BL21 assessed as residual activity at 1000 nM after 30 mins by Kinomescan method relative to control
[18] = tested on: Phosphatidylinositol 4,5-bisphosphate 3-kinase catalytic subunit alpha isoform (Homo sapiens), P42336 [Q546K]; test: Inhibition of human partial length PIK3CA Q546K mutant (R108 to N1068 residues) expressed in HEK293 cells assessed as residual activity at 1000 nM after 30 mins by Kinomescan method relative to control; format: cell-based; in short: as §1
[19] = biological target: TGF-beta receptor type-1 (Homo sapiens) (UniProt P36897); test: Inhibition of wild-type human partial length TGFBR1 (D179 to M503 residues) expressed in Escherichia coli BL21 assessed as residual activity at 1000 nM after 30 mins by Kinomescan method relative to control
Chain of TGF-beta receptor type-1 (Homo sapiens) (P36897 whole entry, the tested form may be a part): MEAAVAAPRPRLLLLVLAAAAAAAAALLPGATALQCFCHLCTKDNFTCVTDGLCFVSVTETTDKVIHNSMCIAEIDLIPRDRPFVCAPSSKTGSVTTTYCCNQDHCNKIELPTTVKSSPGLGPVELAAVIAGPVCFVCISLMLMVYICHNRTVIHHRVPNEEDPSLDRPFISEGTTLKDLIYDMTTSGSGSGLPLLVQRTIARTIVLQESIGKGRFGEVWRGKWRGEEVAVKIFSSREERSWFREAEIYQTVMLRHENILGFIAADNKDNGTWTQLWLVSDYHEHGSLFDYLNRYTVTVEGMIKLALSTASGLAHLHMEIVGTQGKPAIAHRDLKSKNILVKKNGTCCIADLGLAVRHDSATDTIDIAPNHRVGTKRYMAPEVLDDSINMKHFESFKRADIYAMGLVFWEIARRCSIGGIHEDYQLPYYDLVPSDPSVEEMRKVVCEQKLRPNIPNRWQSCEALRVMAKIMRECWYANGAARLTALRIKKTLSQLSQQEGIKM

[20] = biological target: Serine/threonine-protein kinase WNK2 (Homo sapiens) (UniProt Q9Y3S1); test: Inhibition of wild-type human partial length WNK2 (V47 to D482 residues) expressed in HEK293 cells assessed as residual activity at 1000 nM after 30 mins by Kinomescan method relative to control; format: cell-based
[21] = biological target: Mitogen-activated protein kinase kinase kinase 19 (Homo sapiens) (UniProt Q56UN5); test: Inhibition of wild-type human partial length YSK4 (T1019 to H1328 residues) expressed in HEK293 cells assessed as residual activity at 1000 nM after 30 mins by Kinomescan method relative to control; format: cell-based

`COc1cc(OC)c(Cl)c(N2Cc3cnc(Nc4ccc(F)cc4)nc3N(C3CCN(C(=O)/C=C/CN(C)C)CC3)C2=O)c1Cl` gave an IC50 [1] of 78.1 nM, an Activity [2] of 48% and an Activity [3] of 100%. For the same compound, the Activity [4] was 100%, the Activity [5] was 95% and the Activity [6] was 100%. It also gave an Activity [7] of 100%, an Activity [8] of 100% and an Activity [9] of 100%. The Activity [10] was 100%, the Activity [11] was 19% and the Activity [12] was 98%. For the same compound, the Activity [13] was 93%, the Activity [14] was 100% and the Activity [15] was 100%. It also gave an Activity [16] of 79%, an Activity [17] of 100% and an Activity [18] of 98%. For the same compound, the Activity [19] was 95%, the Activity [20] was 96% and the Activity [21] was 93%.
